In ChEMBL document CHEMBL4049456, “Identification of 4-(Aminomethyl)-6-(trifluoromethyl)-2-(phenoxy)pyridine Derivatives as Potent, Selective, and Orally Efficacious Inhibitors of the Copper-Dependent Amine Oxidase, Lysyl Oxidase-Like 2 (LOXL2)” (J Med Chem, 2017):

Experiments:
Lysyl oxidase homolog 2 [1] = target: T1, Lysyl oxidase homolog 2 (Homo sapiens, UniProt Q9Y4K0); test: Inhibition of human LOXL2 expressed in CHO cells assessed as reduction of H2O2 production from oxidative deamination of DAP preincubated for 2 hrs followed by substrate addition in presence of 0.1% BSA measured every 2 mins for 1 hr by amplex red reagent-based fluorescence assay; assay type: cell-based
T1 sequence (Q9Y4K0 whole entry): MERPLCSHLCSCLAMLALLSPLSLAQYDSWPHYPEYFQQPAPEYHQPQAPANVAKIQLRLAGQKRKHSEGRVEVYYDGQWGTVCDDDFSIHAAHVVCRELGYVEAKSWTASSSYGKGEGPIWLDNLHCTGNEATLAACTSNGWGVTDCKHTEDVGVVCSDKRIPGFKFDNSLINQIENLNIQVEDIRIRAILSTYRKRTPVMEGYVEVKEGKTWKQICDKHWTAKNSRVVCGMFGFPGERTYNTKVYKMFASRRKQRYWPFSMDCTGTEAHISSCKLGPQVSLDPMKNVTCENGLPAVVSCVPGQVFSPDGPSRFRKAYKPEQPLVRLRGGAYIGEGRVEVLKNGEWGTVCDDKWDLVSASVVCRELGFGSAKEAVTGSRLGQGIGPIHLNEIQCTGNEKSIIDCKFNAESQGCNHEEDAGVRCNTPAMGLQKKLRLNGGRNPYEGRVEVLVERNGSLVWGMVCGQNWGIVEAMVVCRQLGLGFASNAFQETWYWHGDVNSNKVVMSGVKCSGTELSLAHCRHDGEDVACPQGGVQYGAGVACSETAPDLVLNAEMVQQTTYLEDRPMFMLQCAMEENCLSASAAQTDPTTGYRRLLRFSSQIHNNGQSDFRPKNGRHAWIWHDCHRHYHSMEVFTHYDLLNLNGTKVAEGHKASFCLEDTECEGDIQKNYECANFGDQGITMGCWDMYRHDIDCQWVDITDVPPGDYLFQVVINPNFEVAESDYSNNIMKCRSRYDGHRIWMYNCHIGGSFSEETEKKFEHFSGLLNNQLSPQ

Lysyl oxidase homolog 2 [2] = target: T1, Lysyl oxidase homolog 2; test: Inhibition of human LOXL2 expressed in CHO cells assessed as reduction of H2O2 production from oxidative deamination of DAP preincubated for 2 hrs followed by substrate addition measured every 2 mins for 1 hr by amplex red reagent-based fluorescence assay; assay type: cell-based
Lysyl oxidase homolog 2 [3] = target: T1, Lysyl oxidase homolog 2; test: Inhibition of recombinant human LOXL2 expressed in human whole blood assessed as reduction of H2O2 production from oxidative deamination of DAP preincubated for 2 hrs followed by substrate addition measured every 2 mins for 1 hr by amplex red reagent-based fluorescence assay
[4] = Cmax in C57BL/6 mouse plasma at 30 mg/kg, po by LC-MS/MS analysis; assay type: ADME, organism-based; design: dose 30 mg/kg, route oral
Procedure, shortened: (§1)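 Normal C57BL/6 mice, n = 3 per time point, received a single oral 30 mg/kg dose formulated in 0.5% methylcellulose.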

[5] = target: T2, Lysyl oxidase homolog 2 (Homo sapiens) (UniProt Q9Y4K0); test: Irreversible inhibition of human LOXL2 assessed as reduction of H2O2 production from oxidative deamination of DAP at 1000 times IC50 preincubated for 2 hrs followed by compound washout and subsequent incubation for 2 hrs prior to substrate addition measured every 2 mins for 40 mins by amplex red reagent-based fluorescence assay relative to control
T2 sequence (whole entry): T1 sequence (Q9Y4K0 whole entry)
Procedure, shortened: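 Wells were washed repeatedly with PBS and equilibrated for 2 h. Recovered activity was then compared with nonwashed controls.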

[6] = target: T2, Lysyl oxidase homolog 2 (Homo sapiens); test: Irreversible inhibition of human LOXL2 assessed as catalytic activity preincubated for 2 hrs followed by substrate addition measured every 2 mins for 1 hr by amplex red reagent-based fluorescence assay relative to control; design: concentration or dose not given beside the values
[7] = Protein binding in human plasma; assay type: ADME, cell-free; conditions: read-out: PPB (converted)
[8] = Cmax in C57BL/6 mouse lung at 30 mg/kg, po by LC-MS/MS analysis; assay type: ADME, organism-based; design: dose 30 mg/kg, route oral; procedure, shortened: as §1

IC50 (Lysyl oxidase homolog 2 [1])	IC50 (Lysyl oxidase homolog 2 [2])	IC50 (Lysyl oxidase homolog 2 [3])	Cmax [4]	inhibition [5]	inhibition [6]	fraction unbound [7]	Cmax [8]	Compound
370 nM	120 nM	7900 nM	–	–	–	–	–	NCc1ccnc(Oc2cccc(C(=O)N3CCc4ccccc4C3)c2)c1
130 nM	50 nM	1600 nM	–	–	–	–	–	NCc1ccnc(Oc2cccc(C(=O)Nc3ccc(F)cc3)c2)c1
1500 nM	500 nM	30000 nM	–	–	–	–	–	COCCNC(=O)c1ccc(Oc2cc(CN)ccn2)cc1
1800 nM	850 nM	29000 nM	–	–	–	–	–	NCc1ccnc(OC2CCCCC2)c1
110 nM	62 nM	1400 nM	–	–	–	–	–	NCc1ccnc(Oc2cccc(C(=O)NCc3ccccc3)c2)c1
130 nM	56 nM	1300 nM	–	–	–	–	–	NCc1ccnc(Oc2cccc(C(=O)Nc3ccccc3)c2)c1
62 nM	42 nM	2900 nM	860 nM	88%	98%	0.04	10300 nM	Cl.NCc1cc(Oc2cccc(C(=O)Nc3ccccc3)c2)nc(C(F)(F)F)c1
100 nM	34 nM	9900 nM	–	–	–	–	–	NCc1cc(Oc2cccc(C(=O)NCc3cc4ccccc4s3)c2)nc(C(F)(F)F)c1
140 nM	96 nM	840 nM	630 nM	–	–	–	8780 nM	CONC(=O)c1cccc(Oc2cc(CN)cc(C(F)(F)F)n2)c1.Cl
150 nM	110 nM	910 nM	5130 nM	75%	95%	–	9130 nM	Cl.NCc1cc(Oc2cccc(C(=O)N3CC[C@@H](O)C3)c2)nc(C(F)(F)F)c1
88 nM	77 nM	550 nM	2770 nM	77%	96%	–	1920 nM	Cl.NCc1cc(Oc2cccc(C(=O)NC[C@@H](O)CO)c2)nc(C(F)(F)F)c1
80 nM	43 nM	280 nM	1990 nM	77%	97%	–	3460 nM	Cl.NCc1cc(Oc2cccc(C(=O)NCCn3cnnn3)c2)nc(C(F)(F)F)c1
300 nM	81 nM	1400 nM	–	–	–	–	–	NCc1ccnc(Oc2cccc(C(=O)Nc3ccc(C(=O)O)cc3)c2)c1
290 nM	160 nM	2900 nM	–	–	–	–	–	COCCNC(=O)c1cccc(Oc2cc(CN)ccn2)c1
650 nM	180 nM	5200 nM	–	–	–	–	–	N=C(N)c1cccc(CNC(=O)c2cccc(Oc3cc(CN)ccn3)c2)c1
–	–	–	–	32%	93%	–	–	NCc1ccnc(Cl)c1
750 nM	270 nM	39000 nM	–	–	–	–	–	NCc1ccnc(Oc2ccc(C(=O)Nc3ccccc3)cc2)c1
270 nM	67 nM	23000 nM	–	–	–	–	–	NCc1cc(Oc2cccc(Oc3ccccc3)c2)nc(C(F)(F)F)c1
620 nM	570 nM	40000 nM	–	–	–	–	–	NCc1cc(O[C@@H]2CCCN(C(=O)Nc3ccccc3)C2)nc(C(F)(F)F)c1
160 nM	53 nM	1800 nM	–	–	–	–	–	COc1ccc(NC(=O)c2cccc(Oc3cc(CN)ccn3)c2)cc1
62 nM	35 nM	310 nM	1040 nM	75%	97%	–	540 nM	Cl.NCc1cc(Oc2cccc(C(=O)NCCS(N)(=O)=O)c2)nc(C(F)(F)F)c1
160 nM	130 nM	2000 nM	1900 nM	–	–	–	30000 nM	NCc1cc(O[C@H]2CCCN(C(=O)Nc3ccccc3)C2)nc(C(F)(F)F)c1
110 nM	79 nM	1700 nM	–	–	–	–	–	NCc1ccnc(Oc2cccc(C(=O)NCc3cc4ccccc4s3)c2)c1
100 nM	58 nM	690 nM	670 nM	–	–	–	1230 nM	Cl.Cl.NCc1cc(Oc2cccc(C(=O)N3CC[C@@H](N)C3)c2)nc(C(F)(F)F)c1
